The term GI50 denotes the concentration that inhibits growth by half. High values mean lower sensitivity of the cells, low ones greater sensitivity of the cells.

In ChEMBL document CHEMBL1135379, “Polyhydroxylated azepanes as new motifs for DNA minor groove binding agents” (2002) one finds GI50, K app and C50 data, which are given here for eight compounds.

The subject of assay [1] is MCF7. Put plainly: Tested for in vitro concentration required to inhibit growth by 50% against MCF-7 human breast cancer cell line cell line. It counts as functional.
The subject of assay [2] is HT-29. Description: Tested for in vitro concentration required to inhibit growth by 50% against HT-29 human colon cancer cell line. The assay is classed as functional.
For assay [3], the system named is Nucleic Acid. Put plainly: Apparent binding constant was calculated. The assay is classed as nucleic-acid assay. The method, boiled down: (§1)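 Ethidium displacement (Cain et al. method), pH 7.0. A preformed DNA–ethidium intercalated complex in HEPES buffer with NaCl and EDTA is titrated with ligand while intercalated-ethidium fluorescence is monitored. C50 is the ligand concentration that displaces 50% of the ethidium. K_app = (1.26 × K_e)/C50, using the known ethidium binding constant under these conditions. Means of three experiments.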

The test system of assay [4] is Nucleic Acid. Put plainly: Concentration required to displace 50% of the ethidium from a preformed, intercalated complex. The assay is classed as nucleic-acid assay. Summed up: as §1
Assay [5] deals with HCT-116. Description: Tested for in vitro concentration required to inhibit growth by 50% against HCT116 human colon cancer cell line. The assay is classed as functional.
Assay [6] relates to NCI/ADR-RES. Description: Tested for in vitro concentration required to inhibit growth by 50% against MCF-7/ADR human breast cancer cell line cell line. It counts as functional.

For `CC1(C)O[C@H]2[C@H](O1)[C@H](O)CN(c1ccc(OCCCOc3ccc(N4C[C@@H](O)[C@H]5OC(C)(C)O[C@@H]5[C@H](O)C4)cc3)cc1)C[C@H]2O`, the GI50 in assay [1] was 33 µM; in assay [2], 40 µM; in assay [5], 32 µM; in assay [6], over 50 µM. Also, the K app in assay [3] was 17000 M⁻¹. The C50 in assay [4] was 703 µM.

Take `Cn1cc(NC(=O)c2cc(NC(=O)c3cc(NC=O)cn3C)cn2C)cc1C(=O)NCCC(=N)N`: the K app in assay [3] was 6.7e+06 M⁻¹. Also, the C50 in assay [4] was found to be 1.8 µM.

`OC1CN(Cc2ccc(OCCCOc3ccc(CN4C[C@@H](O)[C@@H](O)[C@H](O)[C@H](O)C4)cc3)cc2)C[C@@H](O)[C@@H](O)C1O` (single isomer, unassigned): the GI50 in assay [1] is over 50 µM; in assay [2], 24 µM; in assay [5] it was over 50 µM; in assay [6], over 50 µM. For the same compound, the K app in assay [3] was 190000 M⁻¹. In assay [4], this compound displayed a C50 of 61.6 µM.

As for `CC1(C)O[C@H]2[C@H](O1)[C@H](O)CN(Cc1ccc(OCCCOc3ccc(CN4CC(O)[C@H]5OC(C)(C)O[C@@H]5[C@H](O)C4)cc3)cc1)C[C@H]2O` (single isomer, unassigned), the 50% growth inhibitory concentration (GI50) in assay [1] amounted to 24 µM; in assay [2], 23 µM; in assay [5], 6 µM; in assay [6], 10 µM.

Regarding `OC1CN(Cc2ccc(OCCCOc3ccc(CN4C[C@H](O)[C@@H](O)[C@H](O)[C@@H](O)C4)cc3)cc2)C[C@H](O)[C@@H](O)C1O` (single isomer, unassigned), the K app in assay [3] is 120000 M⁻¹. The compound also displayed a C50 in assay [4] of 97 µM.

Take `O=C(O)CCCc1ccc(N(CCCl)CCCl)cc1` [CHLORAMBUCIL]: the GI50 turned out to be 30 µM in assay [1], 129 µM in assay [2], 105 µM in assay [5] and 56 µM in assay [6].

Turning to `COc1cccc2c1C(=O)c1c(O)c3c(c(O)c1C2=O)C[C@@](O)(C(=O)CO)C[C@@H]3O[C@H]1C[C@H](N)[C@H](O)[C@H](C)O1` [DOXORUBICIN], the GI50 in assay [1] amounted to 0.013 µM; in assay [2], 0.056 µM; in assay [5], 0.023 µM; in assay [6], 16.7 µM.

As to `N=C(N)c1ccc(OCCCOc2ccc(C(=N)N)cc2)cc1` [PROPAMIDINE], the GI50 was 9 µM in assay [1], over 50 µM in assay [2] and 11 µM in assay [5]. The K app in assay [3] was 470000 M⁻¹. This compound also yielded a C50 in assay [4] of 25.6 µM.
